Columns and labels:
[1] = target: Sterol 14-alpha demethylase (Trypanosoma cruzi (strain CL Brener)) (UniProt Q7Z1V1); assay: Inhibition of Trypanosoma cruzi CYP51 assessed as substrate conversion level using [3H]eburicol substrate at inhibitor/enzyme molar ratio of 2 after 1 hr by HPLC method; design: scale not given: the % may be the effect or the level left
In short: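 Reconstituted full-length CYP51 (1 μM) with 2 μM CPR, 100 μM dilauroylphosphatidylcholine, and an isocitrate dehydrogenase/isocitrate system in 20 mM MOPS pH 7.4, 50 mM KCl, 5 mM MgCl₂, 10% glycerol. [³H]eburicol is final 50 μM; enzyme/substrate/inhibitor ratio is 1:50:2. After 5 min preincubation at 37 °C, 100 μM NADPH starts the 1 h reaction. Sterols are ethyl acetate-extracted and resolved by reverse-phase HPLC with radiodetection.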

[2] = target: Sterol 14-alpha demethylase (Trypanosoma cruzi (strain CL Brener)) (UniProt Q7Z1V1); assay: Binding affinity to Trypanosoma cruzi CYP51 by spectral ligand binding assay
In short: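 Full-length Tulahuen T. cruzi CYP51 at ~1 μM in 20 mM K-phosphate pH 7.4, 200 mM NaCl, 0.1 mM EDTA, 25 °C, 5 cm path. Ligand is titrated 0.2–2.0 μM in 0.2 μM steps, with DMSO matched in the reference cuvette. The Soret red-shift difference spectra (peak-to-trough ΔA) are fit to a quadratic tight-binding equation, giving Ks and ΔAmax/Ks.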

[3] = test system: Trypanosoma cruzi; assay: Antitrypanosomal activity against Trypanosoma cruzi Tulahuen trypomastigotes expressing green florescent protein infected in cardiomyocytes assessed as inhibition of parasite growth at 10 nM after 72 hrs by fluorescence microscopy; format: functional
[4] = test system: Trypanosoma cruzi; assay: Antitrypanosomal activity against Trypanosoma cruzi Tulahuen trypomastigotes expressing green florescent protein infected in cardiomyocytes assessed as inhibition of parasite growth after 72 hrs by fluorescence microscopy; format: functional, organism-based
In short: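 GFP-expressing T. cruzi Tulahuen 20A-clone trypomastigotes infect cardiomyocyte monolayers at 10 parasites per cell in DMEM + 10% FBS; unbound parasites are washed off. At 24 h, inhibitors (1–25 nM, in DMSO/phenol-red-free DMEM) are added and cultured 48 h, in triplicate. At 72 h, infection is read as fluorescence (RFU), or cells are fixed in paraformaldehyde and stained with DAPI/phalloidin for microscopy. Posaconazole is the control.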

Sterol 14-alpha demethylase (Trypanosoma cruzi (strain CL Brener)), sequence (Q7Z1V1 whole entry, looked up): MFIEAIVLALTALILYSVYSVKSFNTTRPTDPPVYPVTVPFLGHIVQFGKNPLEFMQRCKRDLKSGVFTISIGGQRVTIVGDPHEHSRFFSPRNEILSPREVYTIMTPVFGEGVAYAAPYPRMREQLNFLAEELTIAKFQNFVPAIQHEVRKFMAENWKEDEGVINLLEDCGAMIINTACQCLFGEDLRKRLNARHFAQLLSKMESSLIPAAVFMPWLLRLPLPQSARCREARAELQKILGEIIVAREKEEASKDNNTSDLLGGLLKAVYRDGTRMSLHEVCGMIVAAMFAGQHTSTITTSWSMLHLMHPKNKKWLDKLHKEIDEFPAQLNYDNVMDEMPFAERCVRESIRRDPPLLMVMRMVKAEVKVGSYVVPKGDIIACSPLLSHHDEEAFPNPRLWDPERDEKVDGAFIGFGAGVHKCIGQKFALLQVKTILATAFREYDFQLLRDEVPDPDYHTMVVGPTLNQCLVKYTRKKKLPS

| SMILES | Activity [1] | Ks [2] | inhibition at 0.01 µM [3] | EC50 [4] |
| --- | --- | --- | --- | --- |
| CC(C)c1ccc(NC(=O)O[C@H](Cn2ccnc2)c2ccc(F)cc2)cc1 | 8.5% | 0.032 µM | 69.3% | 5.5 nM |
| O=C(NCCCn1ccnc1)O[C@@H](Cn1ccnc1)c1ccc(F)cc1 | 89.2% | 0.087 µM | – | – |
| O=C(Nc1ccc(N2CCN(c3ccc(Cl)c(Cl)c3)CC2)cc1)O[C@@H](Cn1ccnc1)c1ccc(Cl)cc1Cl | 0.8% | – | 83% | 1.2 nM |
| O=C(Nc1ccc(Sc2ccc([N+](=O)[O-])cc2)cc1)O[C@H](Cn1ccnc1)c1ccc(Cl)cc1 | 12.5% | 0.162 µM | 70% | 1.5 nM |
| O=C(O[C@@H](Cn1ccnc1)c1ccccc1)c1ccc(-c2ccccc2)cc1 | 79.5% | 0.087 µM | 29.5% | 15 nM |
| CC[C@@H]([C@H](C)O)n1ncn(-c2ccc(N3CCN(c4ccc(OC[C@@H]5CO[C@@](Cn6cncn6)(c6ccc(F)cc6F)C5)cc4)CC3)cc2)c1=O [POSACONAZOLE] | – | – | 64% | 5 nM |
| O=C(Nc1ccc(Sc2ccc([N+](=O)[O-])cc2)cc1)O[C@@H](Cn1ccnc1)c1ccc(Cl)cc1 | 52.5% | 0.715 µM | 62.5% | 2.5 nM |
| CC(C)c1ccc(NC(=O)O[C@H](Cn2ccnc2)c2ccc(Cl)cc2)cc1 | 1.9% | – | 74.5% | 1 nM |
| CC(C)c1ccc(NC(=O)O[C@@H](Cn2ccnc2)c2ccc(F)cc2)cc1 | 86.5% | 0.083 µM | 32.1% | 20 nM |
| O=C(O[C@H](Cn1ccnc1)c1ccccc1)c1ccc(-c2ccccc2)cc1 | 0.7% | 0.046 µM | 76.3% | 1.2 nM |
| O=C(NCCCn1ccnc1)O[C@H](Cn1ccnc1)c1ccc(F)cc1 | 93.9% | 0.6 µM | – | – |
| O=C(Nc1ccc(N2CCN(c3ccc(Cl)c(Cl)c3)CC2)cc1)O[C@H](Cn1ccnc1)c1ccc(Cl)cc1Cl | 3.8% | – | 73.5% | 1.3 nM |
| CC(C)c1ccc(NC(=O)O[C@@H](Cn2ccnc2)c2ccc(Cl)cc2)cc1 | 90% | – | 30.5% | 22 nM |

Source: ChEMBL document CHEMBL3351276, “Structural basis for rational design of inhibitors targeting Trypanosoma cruzi sterol 14α-demethylase: two regions of the enzyme molecule potentiate its inhibition” (J Med Chem, 2014)
